# Test results as given in ChEMBL document CHEMBL1145100, “Structure-activity relationship of imidazo[1,2-a]pyridines as ligands for detecting beta-amyloid plaques in the brain” (J Med Chem, 2003).
# What was measured:
# Mus musculus [1] = test: Biodistribution of radioactivity in normal mice (ICR) spleen after 2 minutes of intravenous injection of [125I]-16(IMPY); type: ADME, organism-based; conditions: in vivo
# Procedure, shortened: (§1)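 Male ICR mice, 2-3 months old, 20-30 g, under ether anesthesia, given 0.15 mL of 0.1% bovine serum albumin solution containing the [125I] tracer into the tail vein. Killed by cardiac excision at set times after injection. Organs removed and weighed, then gamma-counted. % dose per organ computed against diluted aliquots of the injected material.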
# Mus musculus [2] = test: Biodistribution of radioactivity in normal mice (ICR) skin after 6 hours of intravenous injection of [125I]-16(IMPY); type: ADME, organism-based, Zone of skin; conditions: in vivo; procedure, shortened: as §1
# Mus musculus [3] = test: Biodistribution of radioactivity in normal mice (ICR) spleen after 24 hours of intravenous injection of [125I]-16(IMPY); type: ADME, organism-based; conditions: in vivo; procedure, shortened: as §1
# Mus musculus [4] = test: Biodistribution of radioactivity in normal mice (ICR) brain after 2 hours of intravenous injection of [125I]-16(IMPY); type: ADME, organism-based; conditions: in vivo; procedure, shortened: as §1
# Mus musculus [5] = test: Biodistribution of radioactivity in normal mice (ICR) brain after 24 hours of intravenous injection of [125I]-16(IMPY); type: ADME, organism-based; conditions: in vivo; procedure, shortened: as §1
# Mus musculus [6] = test: Biodistribution of radioactivity in normal mice (ICR) kidney after 2 hours of intravenous injection of [125I]-16(IMPY); type: ADME, organism-based; conditions: in vivo; procedure, shortened: as §1
# Mus musculus [7] = test: Biodistribution of radioactivity in normal mice (ICR) muscle after 2 hours of intravenous injection of [125I]-16(IMPY); type: ADME, organism-based, Muscle tissue; conditions: in vivo; procedure, shortened: as §1
# Mus musculus [8] = test: Biodistribution of radioactivity in normal mice (ICR) brain after 1 hour of intravenous injection of [125I]-16(IMPY); type: ADME, organism-based; conditions: in vivo; procedure, shortened: as §1
# Mus musculus [9] = test: Biodistribution of radioactivity in normal mice (ICR) heart after 24 hours of intravenous injection of [125I]-16(IMPY); type: ADME, organism-based; conditions: in vivo; procedure, shortened: as §1
# Mus musculus [10] = test: Biodistribution of radioactivity in normal mice (ICR) spleen after 2 hours of intravenous injection of [125I]-16(IMPY); type: ADME, organism-based; conditions: in vivo; procedure, shortened: as §1
# Mus musculus [11] = test: Biodistribution of radioactivity in normal mice (ICR) liver after 30 minutes of intravenous injection of [125I]-16(IMPY); type: ADME, organism-based; conditions: in vivo, 0.5 h; procedure, shortened: as §1
# Mus musculus [12] = test: Biodistribution of radioactivity in normal mice (ICR) skin after 24 hours of intravenous injection of [125I]-16(IMPY); type: ADME, organism-based, Zone of skin; conditions: in vivo; procedure, shortened: as §1
# Mus musculus [13] = test: Biodistribution of radioactivity in normal mice (ICR) liver after 2 minutes of intravenous injection of [125I]-16(IMPY); type: ADME, organism-based; conditions: in vivo; procedure, shortened: as §1
# Mus musculus [14] = test: Biodistribution of radioactivity in normal mice (ICR) heart after 1 hour of intravenous injection of [125I]-16(IMPY); type: ADME, organism-based; conditions: in vivo; procedure, shortened: as §1
# Mus musculus [15] = test: Biodistribution of radioactivity in normal mice (ICR) spleen after 30 minutes of intravenous injection of [125I]-16(IMPY); type: ADME, organism-based; conditions: in vivo, 0.5 h; procedure, shortened: as §1
# Mus musculus [16] = test: Biodistribution of radioactivity in normal mice (ICR) kidney after 6 hours of intravenous injection of [125I]-16(IMPY); type: ADME, organism-based; conditions: in vivo; procedure, shortened: as §1
# Mus musculus [17] = test: Biodistribution of radioactivity in normal mice (ICR) lung after 2 minutes of intravenous injection of [125I]-16(IMPY); type: ADME, organism-based; conditions: in vivo; procedure, shortened: as §1
# Mus musculus [18] = test: Biodistribution of radioactivity in normal mice (ICR) lung after 30 minutes of intravenous injection of [125I]-16(IMPY); type: ADME, organism-based; conditions: in vivo, 0.5 h; procedure, shortened: as §1
# Mus musculus [19] = test: Biodistribution of radioactivity in normal mice (ICR) spleen after 6 hours of intravenous injection of [125I]-16(IMPY); type: ADME, organism-based; conditions: in vivo; procedure, shortened: as §1
# Mus musculus [20] = test: Biodistribution of radioactivity in normal mice (ICR) liver after 6 hours of intravenous injection of [125I]-16(IMPY); type: ADME, organism-based; conditions: in vivo; procedure, shortened: as §1
# Mus musculus [21] = test: Biodistribution of radioactivity in normal mice blood after 1 hour of intravenous injection of [125I]-16(IMPY); type: ADME, organism-based; conditions: in vivo; procedure, shortened: as §1
# Mus musculus [22] = test: Biodistribution of radioactivity in normal mice blood after 30 minutes of intravenous injection of [125I]-16(IMPY); type: ADME, organism-based; conditions: in vivo, 0.5 h
# Procedure, shortened: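 Male ICR mice (2-3 months old, 20-30 g) under ether anesthesia; 0.15 mL of 0.1% bovine serum albumin solution containing the iodine-125 tracer injected into the tail vein. Mice killed by cardiac excision at set times. Organs removed, weighed and gamma-counted. Percent dose per organ derived against diluted aliquots of the injectate.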
# Mus musculus [23] = test: Biodistribution of radioactivity in normal mice (ICR) muscle after 1 hr of intravenous injection of [125I]-16(IMPY); type: ADME, organism-based, Muscle tissue; conditions: in vivo; procedure, shortened: as §1
# Mus musculus [24] = test: Biodistribution of radioactivity in normal mice (ICR) lung after 24 hours of intravenous injection of [125I]-16(IMPY); type: ADME, organism-based; conditions: in vivo; procedure, shortened: as §1
# Mus musculus [25] = test: Biodistribution of radioactivity in normal mice blood after 2 hours of intravenous injection of [125I]-16(IMPY); type: ADME, organism-based; conditions: in vivo; procedure, shortened: as §1
# Mus musculus [26] = test: Biodistribution of radioactivity in normal mice (ICR) kidney after 2 minutes of intravenous injection of [125I]-16(IMPY); type: ADME, organism-based; conditions: in vivo; procedure, shortened: as §1
# Mus musculus [27] = test: Biodistribution of radioactivity in normal mice (ICR) kidney after 24 hours of intravenous injection of [125I]-16(IMPY); type: ADME, organism-based; conditions: in vivo; procedure, shortened: as §1
compound,measurement,setting,value
CN(C)c1ccc(-c2cn3cc(I)ccc3n2)cc1,Dose/organ,Mus musculus [1],0.4%
same,Dose/organ,Mus musculus [2],2.19%
same,Dose/organ,Mus musculus [3],0.01%
same,Dose/organ,Mus musculus [4],0.14%
same,Dose/organ,Mus musculus [5],0.02%
same,Dose/organ,Mus musculus [6],0.53%
same,Dose/organ,Mus musculus [7],2.96%
same,Dose/organ,Mus musculus [8],0.21%
same,Dose/organ,Mus musculus [9],0.01%
same,Dose/organ,Mus musculus [10],0.05%
same,Dose/organ,Mus musculus [11],6.32%
same,Dose/organ,Mus musculus [12],0.22%
same,Dose/organ,Mus musculus [13],20.9%
same,Dose/organ,Mus musculus [14],0.12%
same,Dose/organ,Mus musculus [15],0.09%
same,Dose/organ,Mus musculus [16],0.25%
same,Dose/organ,Mus musculus [17],1.56%
same,Dose/organ,Mus musculus [18],0.31%
same,Dose/organ,Mus musculus [19],0.04%
same,Dose/organ,Mus musculus [20],1.54%
same,Dose/organ,Mus musculus [21],2.5%
same,Dose/organ,Mus musculus [22],2.44%
same,Dose/organ,Mus musculus [23],5.03%
same,Dose/organ,Mus musculus [24],0.05%
same,Dose/organ,Mus musculus [25],1.82%
same,Dose/organ,Mus musculus [26],4.75%
same,Dose/organ,Mus musculus [27],0.05%
